For assay [1], the system named is Mus musculus. As to the kind of experiment: Percentage of weight gained or lost in 4th week in normal swiss mice at a dose of 30 mg/kg/day. The class given is functional. Summed up:
(§1)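 Female Swiss mice, 6 weeks old, 5 per group. Given 30 mg/kg/day ip in sterile DMSO (0.1 mL) once daily for 6 days. DMSO and water controls. Weighed twice weekly for 28 days. Survival recorded at week 4.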

For assay [2], the system named is Mus musculus. Nature of the assay: Percentage of weight gained or lost in 2nd week in normal swiss mice at a dose of 30 mg/kg/day. The class given is functional. The essentials: as §1
The species entered for assay [3] is Mus musculus. As to the kind of experiment: Number of animals survived when the compound was tested at a dose of 30 mgkg/day in 5 Swiss mice. The class given is functional. Summed up: as §1
For assay [4], the system named is Mus musculus. As to the kind of experiment: Percentage of weight gained or lost in 3rd week in normal swiss mice at a dose of 30 mg/kg/day. The class given is functional. The essentials: as §1
Assay [5] has as its system Mus musculus. As to the kind of experiment: Percentage of weight gained or lost in 1 week in normal swiss mice at a dose of 30 mg/kg/day. The class given is functional. The essentials:
as §1

The next assay relates to CFU-GM. As to the kind of experiment: Compound was tested for inhibitory activity against human myeloid cells (CFU-GM). The class given is functional, cell-based. The essentials: (§2)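 Human bone marrow aspirated from healthy donors and heparinized. Mononuclear cells isolated on Ficoll-Hypaque, washed twice in HBSS; viability >98% by trypan blue. Bilayer soft agar or methyl cellulose culture at 0.1–100 μM. After 14 days at 37 °C in 5% CO2, colonies of ≥50 cells counted; % of control. Three donors, each in triplicate.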

Assay [6] is described as follows: Compound was tested for inhibitory activity against erythroid (BFU-E) progenitor cells. The class given is functional, Homo sapiens. Summed up:
as §2

For assay [7], the system named is PBMC. As to the kind of experiment: Antiviral activity against HIV-1 strain LAI in PBM cells on day 6. The class given is functional, cell-based. The note with it: Homo sapiens, 144 h. Summed up:
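HIV-1 (strain […] per footnote) in human PBM cells, acutely infected. Compounds from 40 mM DMSO stocks, diluted to test concentrations. EC50 from concentration-response curve by Chou–Talalay median-effect method. Replicate assays, variability under 15%.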

In a further assay the test system is Vero. As to the kind of experiment: Antiviral activity against HSV-1 strain F in Vero cells on day 2. The class given is functional, cell-based. The note with it: Chlorocebus sabaeus, 48 h. The essentials: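 Plaque reduction assay in Vero cells infected with HSV-1 strain F. […], diluted from 40 mM DMSO stocks. EC50 by Chou–Talalay median-effect analysis of the concentration-response curve. Replicate assays.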

The subject of assay [8] is PBMC. As to the kind of experiment: Cytotoxic concentration against PBM cells was determined on day 6. The class given is functional, cell-based. The note with it: Homo sapiens, 144 h. The essentials:
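Cytotoxicity in human PBM, CEM and Vero cells, compounds diluted from 40 mM DMSO stocks. IC50 from the concentration-response curve by Chou–Talalay median-effect method. Replicate assays, variability under 15%.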

For `C[S+](C)[O-]` [DIMETHYL SULFOXIDE], the “Weight gain or loss” value in the assay on Mus musculus [1] is reported as 10%; in the assay with Mus musculus [2], 3%; in the assay on Mus musculus [4] it was 6.3%; in the assay on Mus musculus [5], -0.9%. Moreover, in the assay listed under Mus musculus [3], the “No. of animals survived” value was 5.
On to `Cc1cn([C@H]2C[C@H](N=[N+]=[N-])[C@@H](CO)O2)c(=O)[nH]c1=O` [ZIDOVUDINE], for which the IC50 (in general, the point on the concentration scale where inhibition reaches its midpoint) in the assay on CFU-GM is 1.5 µM; in assay [6], 0.6 µM; with PBMC [8], over 100 µM. Besides, the values for the EC50 in the assay on PBMC [7] and in the assay on Vero were 0.004 µM and over 50 µM, respectively.

Source of the values: ChEMBL document CHEMBL1127851, “Synthesis and biological properties of 5-o-carboranyl-1-(2-deoxy-2-fluoro-beta-D-arabinofuranosyl)uracil” (J Med Chem, 1994).
